Measured values published in ChEMBL document CHEMBL2385039 (Bioorg Med Chem, 2013).

Tests used:
[1] = biological target: Sodium- and chloride-dependent GABA transporter 1 (Mus musculus, UniProt P31648); assay type: cell-based, HEK293
[2] = test system: Betaine/GABA transporter BGT1 (mGAT2, slc6a12, Mus musculus); assay: Inhibition of mouse GAT2 expressed in HEK cells assessed as remaining [3H]-GABA uptake at 100 uM after 25 mins by liquid scintillation counting analysis relative to control; details: HEK293
[3] = test system: GABA transporter 3 (mGAT3, slc6a13, Mus musculus); assay: Inhibition of mouse GAT3 expressed in HEK cells assessed as remaining [3H]-GABA uptake at 100 uM after 25 mins by liquid scintillation counting analysis relative to control; details: HEK293
HEK293 = assay: Inhibition of mouse GAT4 expressed in HEK cells assessed as remaining [3H]-GABA uptake at 100 uM after 25 mins by liquid scintillation counting analysis relative to control; assay type: cell-based
Method in brief: (§1)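 The assay used the standardized [³H]GABA uptake format in HEK lines, each stably expressing one murine GAT subtype (mGAT1, mGAT2, mGAT3 or mGAT4). The value is the remaining [³H]GABA uptake with 100 μM test compound present.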

[4] = biological target: Sodium- and chloride-dependent GABA transporter 1 (Mus musculus) (UniProt P31648); assay: Inhibition of mouse GAT1 expressed in HEK cells assessed as remaining [3H]-GABA uptake at 100 uM after 25 mins by liquid scintillation counting analysis relative to control; assay type: cell-based; details: HEK293
Method in brief: as §1

cells = assay type: cell-based; details: HEK293

Row | SMILES | IC50 [1] | Activity [2] | Activity [3] | Activity (HEK293) | Activity [4] | IC50 (cells)
1 | O=C(O)C1CCCN(CCO/C=C\c2ccccc2Cc2ccccc2)C1 (configuration not stated) | 0.398 µM | 68.6% | 56% | 66% |  | 
2 | O=C(c1cccc(F)c1)c1cc(F)ccc1/C=C/OCCN1CCCC(C(=O)O)C1 (configuration not stated) |  | 62.9% | 51.5% | 67.6% | 67.5% | 
3 | O=C(c1ccc(F)cc1)c1ccc(F)cc1/C=C/OCCN1CCCC(C(=O)O)C1 (configuration not stated) | 20.9 µM | 61.2% | 97.7% | 94.3% |  | 
4 | O=C(c1ccc(F)cc1)c1ccc(F)cc1/C=C\OCCN1CCCC(C(=O)O)C1 (configuration not stated) | 7.59 µM | 70.2% | 79.5% | 82.2% |  | 
5 | O=C(O)C1CCCN(CCO/C=C/c2cc(F)ccc2Cc2ccccc2F)C1 (configuration not stated) | 10.2 µM | 47.8% | 83.7% | 53.8% |  | 
6 | O=C(O)C1CCCN(CCO/C=C/c2cc(F)ccc2Cc2cccc(F)c2)C1 (configuration not stated) | 6.76 µM | 70.5% | 59.3% | 51.8% |  | 
7 | O=C(c1ccccc1)c1ccccc1/C=C\OCCN1CCCC(C(=O)O)C1 (configuration not stated) | 7.08 µM | 72.3% | 59.8% | 72.4% |  | 
8 | O=C(O)C1CCCN(CCO/C=C/c2ccccc2Cc2ccccc2)C1 (configuration not stated) | 4.17 µM | 60.2% |  |  |  | 31.6 µM
9 | Cc1ccsc1C(=CCCN1CCC[C@@H](C(=O)O)C1)c1sccc1C |  |  |  | 73.4% |  | 
10 | O=C(O)C1CCCN(CCO/C=C\c2ccc(F)cc2Cc2ccccc2F)C1 (configuration not stated) | 0.631 µM | 80.1% |  |  |  | 60.3 µM
11 | O=C(O)[C@@H]1CCCN(CCOCCc2ccccc2Cc2ccccc2)C1 | 0.1 µM |  |  |  |  | 
12 | O=C(O)C1CCCN(CCO/C=C/c2ccc(F)cc2Cc2ccc(F)cc2)C1 (configuration not stated) | 4.57 µM | 71.6% | 49.3% | 63.7% |  | 
13 | O=C(c1ccc(F)cc1)c1cc(F)ccc1/C=C\OCCN1CCCC(C(=O)O)C1 (configuration not stated) | 0.339 µM | 73% | 59.8% | 44.8% |  | 
14 | O=C(c1ccccc1)c1ccccc1/C=C/OCCN1CCCC(C(=O)O)C1 (configuration not stated) | 25.1 µM | 67.5% | 55.9% | 79.8% |  | 
15 | O=C(O)C1CCCN(CCO/C=C/c2ccc(F)cc2Cc2ccccc2F)C1 (configuration not stated) | 2.69 µM | 57.5% | 80.1% |  |  | 58.9 µM
16 | O=C(c1cccc(F)c1)c1ccc(F)cc1/C=C\OCCN1CCCC(C(=O)O)C1 (configuration not stated) | 2.63 µM | 96.1% | 83.6% | 52.1% |  | 
17 | O=C(O)C1CCCN(CCO/C=C\c2ccc(F)cc2Cc2ccc(F)cc2)C1 (configuration not stated) | 1.17 µM | 64.8% |  |  |  | 25.7 µM
18 | Cc1ccsc1C(=COCCN1CCC[C@@H](C(=O)O)C1)c1sccc1C | 0.0141 µM |  |  |  |  | 
19 | O=C(c1ccccc1F)c1ccc(F)cc1/C=C/OCCN1CCCC(C(=O)O)C1 (configuration not stated) | 8.13 µM | 68.6% | 57.6% | 52.1% |  | 
20 | O=C(O)[C@@H]1CCCN(CCC=C(c2ccccc2)c2ccccc2)C1 | 0.692 µM |  |  |  |  | 275 µM
21 | O=C(c1ccccc1F)c1cc(F)ccc1/C=C/OCCN1CCCC(C(=O)O)C1 (configuration not stated) | 10.7 µM |  |  |  |  | 67.6 µM
22 | O=C(O)C1CCCN(CCO/C=C/c2cc(F)ccc2Cc2ccc(F)cc2)C1 (configuration not stated) | 8.91 µM | 58.1% | 62% |  |  | 93.3 µM
23 | O=C(c1ccc(F)cc1)c1cc(F)ccc1/C=C/OCCN1CCCC(C(=O)O)C1 (configuration not stated) | 1.86 µM | 71.4% | 68.8% | 72.7% |  | 
24 | O=C(O)C1CCCN(CCO/C=C\c2cc(F)ccc2Cc2ccc(F)cc2)C1 (configuration not stated) | 1.1 µM |  |  | 50.3% |  | 
25 | O=C(O)C1CCCN(CCO/C=C\c2cc(F)ccc2Cc2ccccc2F)C1 (configuration not stated) | 0.302 µM | 71.1% |  |  |  | 49 µM
26 | O=C(c1cccc(F)c1)c1ccc(F)cc1/C=C/OCCN1CCCC(C(=O)O)C1 (configuration not stated) | 29.5 µM |  |  |  |  | 200 µM
27 | O=C(O)C1CCCN(CCO/C=C\c2cc(F)ccc2Cc2cccc(F)c2)C1 (configuration not stated) | 0.302 µM | 60.3% |  | 56% |  | 
28 | O=C(c1ccccc1F)c1cc(F)ccc1/C=C\OCCN1CCCC(C(=O)O)C1 (configuration not stated) | 0.759 µM |  | 43.5% | 45.1% |  | 
29 | O=C(c1ccccc1F)c1ccc(F)cc1/C=C\OCCN1CCCC(C(=O)O)C1 (configuration not stated) | 3.02 µM | 74.5% | 83.2% | 86.3% |  | 
30 | O=C(c1cccc(F)c1)c1cc(F)ccc1/C=C\OCCN1CCCC(C(=O)O)C1 (configuration not stated) | 0.794 µM | 56.9% | 52.7% | 45.2% |  | 
